Holding throughout (assay type): functional
In assay [1] the test system is NCI-N87. Put plainly: Antiproliferative activity against human NCI-N87 cells assessed as cell growth inhibition at 22 uM by MTT assay relative to control. The gist of the method:
(§1)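 Cells revived from cryostorage and grown under supplier-recommended conditions with test samples. Working solutions were made in 15% EtOH/Hank's balanced saline at 2 mg/mL solids. Final well concentrations were 110, 55 or 22 μM, and the 5-fluorouracil reference was run at 450, 150 and 50 nM. MTT viability read after incubation, expressed as % proliferation versus a cells-only control, with six replicates.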
On the technique in general: Tetrazolium assays rely on reduction of a dye to a coloured formazan, in cell work by metabolically active cells.

Assay [2] has as its system NCI-N87. Put plainly: Antiproliferative activity against human NCI-N87 cells assessed as cell growth inhibition at 55 uM by MTT assay relative to control. The gist of the method:
as §1

In assay [3] the test system is DLD-1. Kind of assay: Antiproliferative activity against human DLD1 cells assessed as cell growth inhibition at 55 uM by MTT assay relative to control. The gist of the method:
as §1

Assay [4] has as its system KYSE-30. Kind of assay: Antiproliferative activity against human KYSE-30 cells assessed as cell growth inhibition at 22 uM by MTT assay relative to control. The gist of the method: as §1
For assay [5], the system named is DLD-1. Kind of assay: Antiproliferative activity against human DLD1 cells assessed as cell growth inhibition at 110 uM by MTT assay relative to control. The gist of the method: as §1
The subject of assay [6] is KYSE-30. Put plainly: Antiproliferative activity against human KYSE-30 cells assessed as cell growth inhibition at 55 uM by MTT assay relative to control. The gist of the method:
as §1

Assay [7] concerns KYSE-30. Kind of assay: Antiproliferative activity against human KYSE-30 cells assessed as cell growth inhibition at 110 uM by MTT assay relative to control. The gist of the method:
as §1

The test system of assay [8] is NCI-N87. Put plainly: Antiproliferative activity against human NCI-N87 cells assessed as cell growth inhibition at 110 uM by MTT assay relative to control. The gist of the method: as §1
For assay [9], the system named is KYSE-30. Put plainly: Antiproliferative activity against human KYSE-30 cells assessed as cell growth inhibition at 450 nM by MTT assay relative to control. The gist of the method: (§2)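 Cells revived from cryostorage and cultured under supplier-recommended conditions with test or reference samples. Working solutions at 2 mg/mL solids in 15% EtOH/Hank's balanced saline. 5-Fluorouracil positive control at final well concentrations of 450, 150 and 50 nM. MTT viability read-out after incubation, expressed as percentage proliferation versus cells-only control; six replicates for test and control.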

Assay [10] concerns DLD-1. Put plainly: Antiproliferative activity against human DLD1 cells assessed as cell growth inhibition at 450 nM by MTT assay relative to control. The gist of the method:
as §2

In assay [11] the test system is NCI-N87. Kind of assay: Antiproliferative activity against human NCI-N87 cells assessed as cell growth inhibition at 450 nM by MTT assay relative to control. The gist of the method:
as §2

Five molecules from ChEMBL document CHEMBL4414556, “Antiproliferative Acylated Glycerols from New Zealand Propolis” (2019) can be followed below.

As a reminder, the inhibition is the change of the read-out against control, counted positive when it falls.

Consider `CCCCCCCCCCCC[C@@H](O)CCCC[C@@H](O)CC(=O)OCC(O)COC(C)=O` (stereo not given in full), for which the inhibition at 22 µM is 39% in the assay with NCI-N87 [1] and 9% in the assay with KYSE-30 [4]. Besides, the inhibition at 55 µM with NCI-N87 [2] is 86%; in the assay with DLD-1 [3], 13%; with KYSE-30 [6], 50%. For the same molecule, the inhibition at 110 µM in the assay on DLD-1 [5] was found to be 94%; with KYSE-30 [7], 52%; with NCI-N87 [8], 100%.
With `CCCCCCCCCCCC[C@@H](O)CCCC[C@@H](O)CC(=O)OCC(O)CO` (stereo not given in full), the inhibition at 110 µM in the assay with DLD-1 [5] amounted to 80%; in the assay on KYSE-30 [7], 52%; in the assay on NCI-N87 [8], 100%.
Taken in the same sequence, the figures for `CCCCCCCCCCCCC[C@@H](O)CCCC[C@@H](O)CC(=O)OCC(O)COC(C)=O` (stereo not given in full) were 91%, 29% and 100%.
As to `O=c1[nH]cc(F)c(=O)[nH]1` [FLUOROURACIL], the results for the inhibition at 0.45 µM in the assay with KYSE-30 [9], in the assay on DLD-1 [10] and in the assay with NCI-N87 [11] were 17%, 21% and 8%, respectively.
Take `CCCCCCCCCCCCCCCC(=O)OCC(O)CO` (stereo not given) [GLYCEROL MONOPALMITATE]: the values for the inhibition at 110 µM in the assay with DLD-1 [5], in the assay with KYSE-30 [7] and with NCI-N87 [8] were 72%, 75% and 100%, respectively.
